Data from ChEMBL document CHEMBL1155498, “Glycine amides as PPARalpha agonists” (Bioorg Med Chem Lett, 2010).
Converted amounts (≈) assume the structure as drawn. Values belong to the compound of their own block, whether it stands above or below them.

Key:
[1] = molecular target: T1, Peroxisome proliferator-activated receptor alpha (Homo sapiens, UniProt Q07869); assay: Agonist activity at Gal4-fused human PPARalpha; format: functional
T1 sequence (Q07869 whole entry): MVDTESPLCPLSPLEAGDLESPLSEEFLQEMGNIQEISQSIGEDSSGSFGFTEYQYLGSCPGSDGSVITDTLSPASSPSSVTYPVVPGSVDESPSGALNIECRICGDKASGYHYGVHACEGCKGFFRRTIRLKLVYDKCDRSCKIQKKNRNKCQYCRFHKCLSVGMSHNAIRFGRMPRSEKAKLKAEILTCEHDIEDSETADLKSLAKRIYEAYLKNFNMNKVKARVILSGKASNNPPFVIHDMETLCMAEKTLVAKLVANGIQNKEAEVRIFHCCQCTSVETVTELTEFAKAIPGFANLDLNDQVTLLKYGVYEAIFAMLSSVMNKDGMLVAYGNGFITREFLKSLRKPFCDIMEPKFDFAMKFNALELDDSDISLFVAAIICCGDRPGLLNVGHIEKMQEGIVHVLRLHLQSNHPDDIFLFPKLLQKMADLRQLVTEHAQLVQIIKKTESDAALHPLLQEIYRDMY

[2] = Aqueous solubility of the compound; format: physicochemical
[3] = molecular target: T2, Peroxisome proliferator-activated receptor gamma (Homo sapiens, UniProt P37231); assay: Agonist activity at Gal4-fused human PPARgamma
T2 sequence (P37231 whole entry): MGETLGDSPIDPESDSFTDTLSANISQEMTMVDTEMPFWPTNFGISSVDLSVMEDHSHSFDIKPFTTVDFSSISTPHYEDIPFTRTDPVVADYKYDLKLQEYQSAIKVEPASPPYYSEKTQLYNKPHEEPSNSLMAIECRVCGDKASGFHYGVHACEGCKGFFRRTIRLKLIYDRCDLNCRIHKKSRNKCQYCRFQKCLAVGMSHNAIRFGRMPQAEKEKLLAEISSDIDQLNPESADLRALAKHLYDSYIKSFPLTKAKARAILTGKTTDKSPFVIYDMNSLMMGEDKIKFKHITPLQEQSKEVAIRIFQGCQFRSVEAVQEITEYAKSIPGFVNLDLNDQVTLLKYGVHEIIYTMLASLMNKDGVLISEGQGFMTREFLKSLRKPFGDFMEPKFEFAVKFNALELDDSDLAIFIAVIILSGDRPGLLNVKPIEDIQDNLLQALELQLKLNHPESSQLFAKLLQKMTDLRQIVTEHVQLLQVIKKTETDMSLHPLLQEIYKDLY

[4] = molecular target: T3, Peroxisome proliferator-activated receptor gamma (Mus musculus, UniProt P37238); assay: Agonist activity at Gal4-fused mouse PPARgamma; format: functional
T3 sequence (P37238 whole entry): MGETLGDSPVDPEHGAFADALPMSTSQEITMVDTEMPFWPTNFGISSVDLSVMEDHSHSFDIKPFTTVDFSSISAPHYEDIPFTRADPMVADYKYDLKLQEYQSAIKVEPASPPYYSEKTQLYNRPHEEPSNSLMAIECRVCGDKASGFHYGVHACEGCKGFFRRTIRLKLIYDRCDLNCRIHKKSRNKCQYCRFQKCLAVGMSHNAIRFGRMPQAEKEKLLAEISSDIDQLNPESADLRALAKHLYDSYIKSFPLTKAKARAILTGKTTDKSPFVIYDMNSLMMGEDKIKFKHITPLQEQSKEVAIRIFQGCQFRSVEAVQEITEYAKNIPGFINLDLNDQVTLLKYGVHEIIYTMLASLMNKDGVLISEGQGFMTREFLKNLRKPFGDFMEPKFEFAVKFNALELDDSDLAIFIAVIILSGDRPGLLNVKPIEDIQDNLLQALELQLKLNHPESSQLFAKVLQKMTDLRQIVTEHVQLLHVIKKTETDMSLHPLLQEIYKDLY

[5] = Clearance in NMRI mouse at 3 mg/kg, iv; format: ADME, organism-based; parameters: dose 3 mg/kg, route intravenous; details: in vivo
Method in brief: (§1)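 Male NMRI mice (n = 3) given 3 mg/kg iv in 20% PEG400. Plasma concentration–time profile followed over about 6 h. Concentrations dose-normalised to 1 mg/kg.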

[6] = molecular target: T4, Peroxisome proliferator-activated receptor delta (Homo sapiens, UniProt Q03181); assay: Agonist activity at Gal4-fused human PPARdelta; format: functional
T4 sequence (Q03181 whole entry): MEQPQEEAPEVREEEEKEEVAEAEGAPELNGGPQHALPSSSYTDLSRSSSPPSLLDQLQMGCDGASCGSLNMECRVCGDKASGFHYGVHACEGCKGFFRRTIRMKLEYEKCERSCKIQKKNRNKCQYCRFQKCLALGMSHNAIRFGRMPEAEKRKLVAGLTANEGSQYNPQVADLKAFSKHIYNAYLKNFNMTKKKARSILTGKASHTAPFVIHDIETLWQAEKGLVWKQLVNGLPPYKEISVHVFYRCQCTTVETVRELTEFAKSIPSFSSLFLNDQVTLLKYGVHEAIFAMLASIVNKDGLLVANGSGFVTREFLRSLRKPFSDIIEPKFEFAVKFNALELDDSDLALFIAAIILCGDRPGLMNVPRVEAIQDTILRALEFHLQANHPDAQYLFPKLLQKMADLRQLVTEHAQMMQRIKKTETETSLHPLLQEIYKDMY

[7] = Oral bioavailability in NMRI mouse at 10 mg/kg; format: ADME, organism-based; details: in vivo
Method in brief: (§2)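 Male NMRI mice (n = 3) dosed orally at 10 mg/kg as a suspension in 20% PEG 400 (5 ml/kg). Plasma sampled at 7 time points up to 6 h. Concentrations dose-normalised to 1 mg/kg. Bioavailability taken against an iv arm (3 mg/kg, 20% PEG400, n = 3).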

Mus musculus [8] = assay: Increase in total cholesterol level in human ApoA1 transgenic mouse at 0.6 mg/kg, po for 7 days (RVb = 29 %); format: functional
Method in brief: (§3)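 Male transgenic hAPO-A1 C57BL/6 mice, n = 10 per dose. Dosed orally once daily for 7 d at 0.6, 2 or 6 mg/kg in Solutol HS15 + ethanol + 0.9% brine (1+1+8), 10 ml/kg. Serum triglycerides and total cholesterol measured photometrically against vehicle control. Total cholesterol serves as a surrogate for HDL.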

[9] = Half life in NMRI mouse at 3 mg/kg, iv; format: ADME, organism-based; parameters: dose 3 mg/kg, route intravenous; details: in vivo; method in brief: as §1
[10] = AUC in NMRI mouse at 10 mg/kg, po; format: ADME, organism-based; parameters: dose 10 mg/kg, route oral; details: plasma; method in brief: as §2
Mus musculus [11] = assay: Reduction in triglyceride level in human ApoA1 transgenic mouse at 2 mg/kg, po for 7 days relative to control; format: functional; parameters: scale not given: the % may be the effect or the level left; method in brief: as §3
Albumin = Albumin (Homo sapiens, UniProt P02768); assay: Binding affinity to human serum albumin; format: ADME; details: isolated protein
[12] = Tmax in NMRI mouse at 10 mg/kg, po; format: ADME, organism-based; parameters: dose 10 mg/kg, route oral; details: in vivo; method in brief: as §2
Mus musculus [13] = assay: Increase in total cholesterol level in human ApoA1 transgenic mouse at 2 mg/kg, po for 7 days (RVb = 29 %); format: functional; method in brief: as §3
[14] = molecular target: T5, Peroxisome proliferator-activated receptor delta (Mus musculus, UniProt P35396); assay: Agonist activity at Gal4-fused mouse PPARdelta; format: functional
T5 sequence (P35396 whole entry): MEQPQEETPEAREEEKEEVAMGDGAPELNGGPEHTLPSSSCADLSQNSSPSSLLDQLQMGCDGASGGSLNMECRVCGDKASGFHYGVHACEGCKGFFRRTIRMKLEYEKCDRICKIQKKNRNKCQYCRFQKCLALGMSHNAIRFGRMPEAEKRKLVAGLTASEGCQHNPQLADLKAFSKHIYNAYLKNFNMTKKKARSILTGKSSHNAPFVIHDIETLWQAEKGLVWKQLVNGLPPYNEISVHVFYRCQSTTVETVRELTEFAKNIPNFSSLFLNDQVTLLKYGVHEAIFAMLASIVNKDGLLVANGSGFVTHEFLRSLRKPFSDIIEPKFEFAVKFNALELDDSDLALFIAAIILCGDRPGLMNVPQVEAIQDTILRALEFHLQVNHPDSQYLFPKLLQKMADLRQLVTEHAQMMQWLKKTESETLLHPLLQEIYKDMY

Mus musculus [15] = assay: Increase in total cholesterol level in human ApoA1 transgenic mouse at 6 mg/kg, po for 7 days (RVb = 29 %); format: functional; method in brief: as §3
[16] = molecular target: T6, Peroxisome proliferator-activated receptor alpha (Mus musculus, UniProt P23204); assay: Agonist activity at Gal4-fused mouse PPARalpha; format: functional
T6 sequence (P23204 whole entry): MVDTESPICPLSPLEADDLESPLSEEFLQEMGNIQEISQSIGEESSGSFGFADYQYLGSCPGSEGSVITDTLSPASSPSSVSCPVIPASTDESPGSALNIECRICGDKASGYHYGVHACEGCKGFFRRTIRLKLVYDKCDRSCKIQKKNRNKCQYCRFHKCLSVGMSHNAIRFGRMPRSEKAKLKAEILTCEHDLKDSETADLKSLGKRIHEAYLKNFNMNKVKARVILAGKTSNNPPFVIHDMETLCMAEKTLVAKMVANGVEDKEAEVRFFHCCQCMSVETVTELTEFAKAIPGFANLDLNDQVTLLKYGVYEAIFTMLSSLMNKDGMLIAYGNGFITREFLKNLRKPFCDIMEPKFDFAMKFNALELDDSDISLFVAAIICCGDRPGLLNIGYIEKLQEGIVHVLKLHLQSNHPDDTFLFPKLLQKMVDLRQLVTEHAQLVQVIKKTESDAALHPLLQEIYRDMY

Mus musculus [17] = assay: Reduction in triglyceride level in human ApoA1 transgenic mouse at 0.6 mg/kg, po for 7 days relative to control; format: functional; parameters: scale not given: the % may be the effect or the level left; method in brief: as §3

Chain of Albumin (P02768 whole entry): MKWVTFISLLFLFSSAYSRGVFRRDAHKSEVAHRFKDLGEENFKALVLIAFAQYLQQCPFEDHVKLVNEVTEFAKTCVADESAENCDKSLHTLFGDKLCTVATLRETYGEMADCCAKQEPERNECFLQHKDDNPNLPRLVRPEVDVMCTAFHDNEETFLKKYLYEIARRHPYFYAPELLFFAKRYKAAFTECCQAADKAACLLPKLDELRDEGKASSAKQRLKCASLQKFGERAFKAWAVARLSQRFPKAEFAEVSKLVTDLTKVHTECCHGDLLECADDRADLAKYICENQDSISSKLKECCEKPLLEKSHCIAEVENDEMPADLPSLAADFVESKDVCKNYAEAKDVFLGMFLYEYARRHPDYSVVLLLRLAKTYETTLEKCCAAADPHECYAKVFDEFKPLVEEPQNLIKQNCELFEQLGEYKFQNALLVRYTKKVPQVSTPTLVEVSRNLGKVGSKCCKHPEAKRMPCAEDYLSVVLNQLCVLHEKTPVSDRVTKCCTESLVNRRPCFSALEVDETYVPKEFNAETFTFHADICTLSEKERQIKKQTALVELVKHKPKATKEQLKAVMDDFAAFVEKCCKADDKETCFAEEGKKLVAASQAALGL

EC50 [1]: 0.6 µM
Compound: Cc1ccc(C)c(NC(=O)CN(Cc2ccc(OC(C)(C)C(=O)O)cc2)Cc2ccco2)c1

EC50 [1]: 1.5 µM
Compound: CC(C)(Oc1ccc(CN(CC(=O)Nc2ccc(F)cc2F)Cc2ccco2)cc1)C(=O)O

EC50 [1]: 0.3 µM
Compound: COc1ccc(OC)c(NC(=O)CN(Cc2ccc(OC(C)(C)C(=O)O)cc2)Cc2ccco2)c1

EC50 [1]: 0.9 µM
Compound: COc1ccc(CN(CC(=O)Nc2ccc(C)cc2C)Cc2ccc(OC(C)(C)C(=O)O)cc2)cc1

EC50 [1]: > 25 µM
Compound: CC(C)(Oc1ccc(CN(CC(=O)Nc2ccccn2)Cc2ccco2)cc1)C(=O)O

EC50 [1]: 13 µM
Compound: CC(C)(Oc1ccc(CN(CC(=O)NCc2ccccc2)Cc2ccco2)cc1)C(=O)O

EC50 [1]: 7 µM
Compound: CC(C)(Oc1ccc(CN(CC(=O)NCc2ccccc2Cl)Cc2ccco2)cc1)C(=O)O

EC50 [1]: 3 µM
Compound: COc1cccc(NC(=O)CN(Cc2ccc(OC(C)(C)C(=O)O)cc2)Cc2ccco2)c1

EC50 [1]: 2 µM
Compound: Cc1ccccc1NC(=O)CN(Cc1ccc(OC(C)(C)C(=O)O)cc1)Cc1ccco1

The remaining lines, values behind:

Compound: CCCCN(CC(=O)Nc1ccc(C)cc1C)Cc1ccc(OC(C)(C)C(=O)O)cc1
EC50 [1]: 10 µM

Compound: CCCN(CC(=O)Nc1ccc(C)cc1C)Cc1ccc(OC(C)(C)C(=O)O)cc1
EC50 [1]: 1 µM

Compound: CCCCCCCN(CC(=O)Nc1ccc(C)cc1C)Cc1ccc(OC(C)(C)C(=O)O)cc1
EC50 [1]: > 25 µM

Compound: Cc1ccc(NC(=O)CN(Cc2ccccc2)Cc2ccc(OC(C)(C)C(=O)O)cc2)c(C)c1
EC50 [1]: 1 µM

Compound: Cc1ccc(NC(=O)CN(Cc2ccc(OC(C)(C)C(=O)O)cc2)Cc2ccco2)c(C)c1
EC50 [1]: 0.02 µM
solubility [2]: 500 µg/mL (≈ 1110 µM)
EC50 [3]: 0.8 µM
EC50 [4]: 0.3 µM
clearance [5]: 89.2 mL/min/kg
EC50 [6]: 6 µM
bioavailability [7]: 20%
Activity (Mus musculus [8]): 58%
half-life [9]: 2 h
AUC [10]: 370 ng·h/mL
Activity (Mus musculus [11]): -20%
Activity (Albumin): 10 µM
Tmax [12]: 0.5 h
Activity (Mus musculus [13]): 74%
EC50 [14]: 2 µM
Activity (Mus musculus [15]): 91%
EC50 [16]: 0.02 µM
Activity (Mus musculus [17]): -3%

Compound: Cc1ccc(NC(=O)CN(Cc2ccc(OC(C)(C)C(=O)O)cc2)Cc2cccs2)c(C)c1
EC50 [1]: 0.7 µM

Compound: CCCCCCCN(CCc1ccc(SC(C)(C)C(=O)O)cc1)C(=O)Nc1ccc(F)cc1F [GSK-9578]
solubility [2]: 100 µg/mL (≈ 203 µM)
EC50 [4]: 2.5 µM
EC50 [6]: 2 µM
Activity (Albumin): 1.3 µM
EC50 [14]: 2 µM
EC50 [16]: 0.01 µM
